Experimental data published in ChEMBL document CHEMBL1154742, “Modular synthesis and in vitro and in vivo antimalarial assessment of C-10 pyrrole mannich base derivatives of artemisinin” (J Med Chem, 2010).

Tests used:
KB = assay: Cytotoxicity against human KB cells after 72 hrs by alamar blue assay; assay type: cell-based
Procedure, shortened: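 KB cells seeded at 4 × 10^4 cells/mL in RPMI 1640 with 10% heat-inactivated fetal calf serum and grown 24 h at 37 °C in 5% CO2. Compound dilution series added in triplicate for 72 h, with podophyllotoxin as positive control. AlamarBlue added for 2-4 h; fluorescence read at ex 530/em 585 nm and IC50 obtained by curve fitting.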

[1] = Therapeutic index, ratio of IC50 for human KB cells to IC50 for Plasmodium falciparum 3D7; assay type: cell-based; settings: KB cells (cytotoxicity) versus Plasmodium falciparum 3D7, read-out: TI
Plasmodium falciparum [2] = assay: Antimalarial activity against chloroquine-sensitive Plasmodium falciparum 3D7 assessed as growth inhibition by [3H]hypoxanthine incorporation assay; assay type: functional, organism-based
Procedure, shortened: (§1)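 Asynchronous P. falciparum culture (65-75% rings, 0.5% parasitemia) at 2.5% final hematocrit, with triplicate 3-fold drug dilutions (10.0 to 0.0041 μg/mL) in RPMI 1640 with 0.5% Albumax II, glucose, L-glutamine and 5 μM hypoxanthine. DMSO was ≤0.01% final. After 24 h at 37 °C in 5% CO2, [3H]hypoxanthine (0.2 μCi/well) was added for a further 24 h. Plates were frozen and harvested, incorporation counted by scintillation, and IC50 obtained by curve fitting.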

Plasmodium falciparum [3] = assay: Antimalarial activity against chloroquine-sensitive Plasmodium falciparum 3D7 assessed as growth inhibition by [3H]hypoxanthine incorporation assay relative to artemisinin; assay type: functional
Plasmodium berghei [4] = assay: Antimalarial activity against Plasmodium berghei ANKA infected Swiss CD1 mice (Mus musculus) assessed as reduction of parasitemia at 30 mg/kg, perorally administered after 3 hrs of infection for 3 days measured on day 4 relative to control; assay type: functional; settings: route oral
Procedure, shortened: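 Male Swiss CD-1 mice (20 g) infected iv with 4 × 10^6 P. berghei ANKA-infected red cells on day 0, in groups of five. Compound was given orally in standard suspending vehicle (carboxymethylcellulose, benzyl alcohol, Tween 80, saline), 3 × 30 mg/kg, starting 3 h post-infection, once daily. Parasitemia was counted on Giemsa-stained smears on day 4 and expressed as % inhibition versus the untreated group mean.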

Plasmodium falciparum [5] = assay: Antimalarial activity against chloroquine-resistant Plasmodium falciparum K1 (Thailand) assessed as growth inhibition by [3H]hypoxanthine incorporation assay relative to artemisinin; assay type: functional
Plasmodium berghei [6] = assay: Antimalarial activity against Plasmodium berghei ANKA infected NMRI mice (Mus musculus) assessed as mean survival time at 10 mg/kg, intraperitoneally 4 consecutive doses for 3 days measured on day 4 by FACS analysis; settings: route intraperitoneal
Plasmodium falciparum [7] = assay: Antimalarial activity against chloroquine-resistant Plasmodium falciparum K1 (Thailand) assessed as growth inhibition by [3H]hypoxanthine incorporation assay; assay type: functional, organism-based; procedure, shortened: as §1
Plasmodium berghei [8] = assay: Antimalarial activity against Plasmodium berghei ANKA infected NMRI mice (Mus musculus) assessed as reduction of parasitemia at 10 mg/kg, intraperitoneally 4 consecutive doses for 3 days measured on day 4 by FACS analysis; settings: ip
Plasmodium berghei [9] = assay: Antimalarial activity against Plasmodium berghei ANKA infected NMRI mice (Mus musculus) assessed as reduction of parasitemia treated perorally for 3 days measured on day 4; assay type: functional; settings: po

| SMILES | IC50 (KB) [nM] | selectivity ratio [1] | IC50 (Plasmodium falciparum [2]) [nM] | Ratio IC50 (Plasmodium falciparum [3]) | inhibition in vivo at 30 mg/kg (Plasmodium berghei [4]) [%] | Ratio IC50 (Plasmodium falciparum [5]) | MSD (Plasmodium berghei [6]) [days] | IC50 (Plasmodium falciparum [7]) [nM] | inhibition in vivo at 10 mg/kg (Plasmodium berghei [8]) [%] | ED50 (Plasmodium berghei [9]) [mg/kg] | ED90 (Plasmodium berghei [9]) [mg/kg] |
| --- | --- | --- | --- | --- | --- | --- | --- | --- | --- | --- | --- |
| C[C@H]1[C@H](c2ccc(CN(C)C)[nH]2)O[C@@H]2O[C@@]3(C)CC[C@H]4[C@H](C)CC[C@@H]1[C@@]24OO3 | 43600 | 2130 | 20.5 | 0.62 |  |  |  |  |  |  |  |
| CCN(CC)CCCC(C)Nc1ccnc2cc(Cl)ccc12 (stereo not drawn) [CHLOROQUINE PHOSPHATE] | 112000 |  |  |  |  |  |  |  |  |  |  |
| C[C@H]1[C@H](c2ccc(CN3CCN(C)CC3)[nH]2)O[C@@H]2O[C@@]3(C)CC[C@H]4[C@H](C)CC[C@@H]1[C@@]24OO3 | 85200 | 13100 | 6.5 | 1.97 | 97.7 | 1.64 | 7 | 5 | 98 |  |  |
| C[C@H]1[C@H](c2ccc(CN3CCN(C)CC3)n2C)O[C@@H]2O[C@@]3(C)CC[C@H]4[C@H](C)CC[C@@H]1[C@@]24OO3 | 96500 | 14800 | 6.5 | 1.97 | 100 | 2.16 | 9 | 3.8 | 100 | 1.99 | 5.34 |
| C[C@H]1[C@H](c2ccc[nH]2)O[C@@H]2O[C@@]3(C)CC[C@H]4[C@H](C)CC[C@@H]1[C@@]24OO3 | 62500 | 8450 | 7.4 | 1.73 |  |  |  |  |  |  |  |
| C[C@H]1[C@H](c2cccn2C)O[C@@H]2O[C@@]3(C)CC[C@H]4[C@H](C)CC[C@@H]1[C@@]24OO3 | 60300 | 11600 | 5.2 | 2.46 |  |  |  |  |  | 4.5 | 8.5 |
| CO[C@H]1O[C@@H]2O[C@@]3(C)CC[C@H]4[C@H](C)CC[C@@H]([C@H]1C)[C@@]24OO3 [ARTEMETHER] |  |  | 4.2 |  | 100 | 2.41 |  |  |  |  | 10.6 |
| C[C@H]1[C@H](c2ccc(CN3CCCC3)n2C)O[C@@H]2O[C@@]3(C)CC[C@H]4[C@H](C)CC[C@@H]1[C@@]24OO3 | 42200 | 11400 | 3.7 | 3.46 |  |  |  |  |  |  |  |
| C[C@H]1[C@H](OC(=O)CCC(=O)O)O[C@@H]2O[C@@]3(C)CC[C@H]4[C@H](C)CC[C@@H]1[C@@]24OO3 [ARTESUNATE] |  |  |  |  | 100 |  | 8 |  | 98 | 3.23 | > 10 |
| C[C@H]1[C@H](c2ccc(CN3CCOCC3)[nH]2)O[C@@H]2O[C@@]3(C)CC[C@H]4[C@H](C)CC[C@@H]1[C@@]24OO3 | 56500 | 22600 | 2.5 | 2.84 | 100 | 2.56 |  | 3.2 |  | 2.11 | 4.3 |
| C[C@H]1[C@H](c2ccc(CN3CCCCC3)n2C)O[C@@H]2O[C@@]3(C)CC[C@H]4[C@H](C)CC[C@@H]1[C@@]24OO3 | 39200 | 6430 | 6.1 | 2.1 |  |  |  |  |  |  |  |
| CCN(CC)Cc1ccc([C@@H]2O[C@@H]3O[C@@]4(C)CC[C@H]5[C@H](C)CC[C@@H]([C@H]2C)[C@@]35OO4)[nH]1 |  |  | 75.8 | 0.17 |  |  |  |  |  |  |  |
| C[C@H]1[C@H](c2ccc(CN(C)C)n2C)O[C@@H]2O[C@@]3(C)CC[C@H]4[C@H](C)CC[C@@H]1[C@@]24OO3 |  |  | 31.6 | 0.4 |  |  |  |  |  |  |  |
| C[C@H]1[C@H](c2ccc(CN3CCCCC3)[nH]2)O[C@@H]2O[C@@]3(C)CC[C@H]4[C@H](C)CC[C@@H]1[C@@]24OO3 | 143000 | 2410 | 59.4 | 0.22 |  |  |  |  |  |  |  |
| C[C@H]1[C@H](c2ccc(CN3CCOCC3)n2C)O[C@@H]2O[C@@]3(C)CC[C@H]4[C@H](C)CC[C@@H]1[C@@]24OO3 | 86200 | 24600 | 3.5 | 3.66 | 100 | 4.32 |  | 1.9 |  | 1.77 | 5.2 |
| C[C@H]1[C@H](c2ccc(CN3CCS(=O)(=O)CC3)n2C)O[C@@H]2O[C@@]3(C)CC[C@H]4[C@H](C)CC[C@@H]1[C@@]24OO3 | 68300 | 31100 | 2.2 | 5.82 |  | 2.3 |  | 3.57 |  |  |  |
| C[C@H]1[C@H](c2ccc(CN3CCC(N4CCCC4)CC3)n2C)O[C@@H]2O[C@@]3(C)CC[C@H]4[C@H](C)CC[C@@H]1[C@@]24OO3 |  |  | 2.5 | 5.12 |  | 1.12 |  | 7.3 |  |  |  |
| C[C@H]1[C@H](c2ccc(CN3CCSCC3)n2C)O[C@@H]2O[C@@]3(C)CC[C@H]4[C@H](C)CC[C@@H]1[C@@]24OO3 | 138000 | 19100 | 7.2 | 1.78 |  |  |  |  |  |  |  |
| C[C@H]1[C@H](c2ccc(CN3CCCC3)[nH]2)O[C@@H]2O[C@@]3(C)CC[C@H]4[C@H](C)CC[C@@H]1[C@@]24OO3 | 47000 | 2780 | 16.9 | 0.76 |  |  |  |  |  |  |  |
| CC(C)N1CCN(Cc2ccc([C@@H]3O[C@@H]4O[C@@]5(C)CC[C@H]6[C@H](C)CC[C@@H]([C@H]3C)[C@@]46OO5)n2C)CC1 |  |  | 5.1 | 2.51 |  | 0.99 |  | 8.3 |  |  |  |
| C[C@@H]1CC[C@H]2[C@@H](C)C(=O)O[C@@H]3O[C@@]4(C)CC[C@@H]1[C@]32OO4 [ARTEMISININ] | > 354000 | > 27700 | 12.8 |  |  |  |  | 8.2 |  |  |  |
| CC(C)N1CCN(Cc2ccc([C@@H]3O[C@@H]4O[C@@]5(C)CC[C@H]6[C@H](C)CC[C@@H]([C@H]3C)[C@@]46OO5)[nH]2)CC1 | 45300 | 5330 | 8.5 | 1.51 | 90.5 | 2.34 | 6 | 3.5 | 90 |  |  |
